# Measured values from different studies.
# Protocols differ between the studies behind these lines.
# Cell line: A549
# Observed: cell growth or viability
Structure (SMILES),test,setting,IC50
Fc1ccccc1Nc1nc(-c2ccncc2)nc2c1CNCC2,MTT,,> 100 µM
CC1=CC(=O)c2ccccc2C1=O,MTT,,55.6 µM
O=C(Nc1ccc(-c2ccc3ncn(Cc4ccccc4)c(=O)c3c2)cn1)C1CCC1,CCK-8,72 h,> 10 µM
COc1cccc(NC(=O)Nc2nc3cc(-c4ccc5ncn(CC(=O)N6CCOCC6)c(=O)c5c4)ccc3s2)c1,MTT,72 h,> 20 µM
O=C(C=Cc1ccc(OCCOc2ccc(C=CC(=O)c3cccs3)cc2)cc1)c1cccs1,MTT,48 h,273 µM
Cc1cc(NS(=O)(=O)c2ccc(NC(=O)/C(C#N)=C/c3ccc(N4CCOCC4)cc3)cc2)no1,MTT,48 h,109 µM
C(=N\Nc1cc(N/N=C/c2cccc3cccnc23)nc(-c2ccccc2)n1)/c1cccc2cccnc12,MTT,48 h,12.6 µM
O=C(Nc1cccc(F)c1)Nc1nc2cc(-c3ccc4ncn(CCN5CCOCC5)c(=O)c4c3)ccc2s1,MTT,72 h,> 20 µM
[NH2][Pt]([NH2])([Cl])[Cl],MTT,48 h,27.2 µM
O=C(NO)Nc1nc2c(Cl)cc(Cl)cc2c(=O)n1-c1ccccc1,MTT,48 h,45.1 µM
COc1ccc(NC(=S)N/N=C/c2cccc3cc4ccccc4nc23)cc1,MTT,48 h,17.8 µM
C/C(=N\CCNCCNCC/N=C(\C)c1c(O)c2ccccc2oc1=O)c1c(O)c2ccccc2oc1=O,MTT,48 h,6.66 µM
O=C1/C(=C/c2ccc3ccccc3c2O)NC(=S)N1c1ccccc1,MTT,,5.2 µg/mL
OC1CCN(c2ccc(/C=N/NC(=S)Nc3ccccc3)cc2)CC1,MTT,24 h,3.77 µM
COC(=O)c1cc(C(C)=NNc2nc(-c3ccc4c(c3)OCCCO4)cs2)ccc1O,MTT,96 h,180 µM
COc1cccc2c1C(=O)c1c(O)c3c(c(O)c1C2=O)C[C@@](O)(C(=O)CO)C[C@@H]3O[C@H]1C[C@H](N)[C@H](O)[C@H](C)O1,MTT,24 h,0.69 µg/mL
O=C(Cn1cc(COc2ncnc3[nH]cnc23)nn1)NCc1ccc(Cl)cc1,MTT,,15.3 µM
CCCCC(=O)Nc1ccc(-c2ccc3ncn(CCF)c(=O)c3c2)cn1,CCK-8,72 h,> 10 µM
O=C(Nc1cc(C(F)(F)F)cc(C(F)(F)F)c1)Nc1nc2cc(-c3ccc4ncn(Cc5ccccc5)c(=O)c4c3)ccc2s1,MTT,72 h,5.37 µM
CC(=O)c1c(O)c2ccccc2oc1=O,MTT,48 h,29.2 µM
O=C(NCCc1ccccc1)Nc1nc2cc(-c3ccc4ncn(CCN5CCOCC5)c(=O)c4c3)ccc2s1,MTT,72 h,4.92 µM
COc1cccc(CNc2ccc(C(=O)O)cc2)c1O,resazurin,72 h,> 100 µM
NS(=O)(=O)c1ccc(-n2nc(-c3nnc(S)o3)cc2-c2ccccc2)cc1,fluorescence,48 h,26.9 µM
CCCCCC(=O)Nc1ccc(-c2ccc3ncn(Cc4ccccc4)c(=O)c3c2)cn1,CCK-8,72 h,> 10 µM
O=C(Nc1cccc(C(F)(F)F)c1)Nc1nc2cc(-c3ccc4ncn(CCN5CCOCC5)c(=O)c4c3)ccc2s1,MTT,72 h,1.48 µM
CCCc1cc2cc(-n3nc(C)c4c3CC(C)(C)CC4=O)cc(N3CCC(O)CC3)c2c(=O)[nH]1,MTS,,7.38 µM
OC1CCN(c2ccc(/C=N/NC(=S)Nc3cccc(Cl)c3Cl)cc2)CC1,MTT,24 h,0.58 µM
CN1CCC(NC2CCc3[nH]c4c(C(N)=O)ccc(-c5ccccc5Cl)c4c3C2)CC1 (stereo not drawn),,,0.0301 µM
COc1cc([C@@H]2c3cc4c(cc3[C@@H](O[C@@H]3O[C@@H]5CO[C@@H](C)O[C@H]5[C@H](O)[C@H]3O)[C@H]3COC(=O)[C@H]23)OCO4)cc(OC)c1O,MTT,48 h,14.3 µM
CCCCn1cnc2ccc(-c3ccc(NC(=O)NCC)nc3)cc2c1=O,CCK-8,72 h,> 10 µM
CC(C)[C@@H]1NC(=O)[C@@H](Cc2c[nH]cn2)NC(=O)[C@H]([C@@H](C)O)NC(=O)[C@@H](CCCN)NC(=O)[C@H](Cc2ccccc2)NC(=O)[C@@H](Cc2ccccc2)NC1=O,ATP luminescence,,55.8 µM
C/C(=N\NC(=O)/N=C(\C)c1c(O)c2ccccc2oc1=O)c1c(O)c2ccccc2oc1=O,MTT,48 h,20.8 µM
CCCCn1cnc2ccc(-c3ccc(NC(=O)Nc4ccc(CC)cc4)nc3)cc2c1=O,CCK-8,72 h,> 10 µM
CC(=NNC(=O)c1cc(-c2ccccc2)n(-c2ccc(S(N)(=O)=O)cc2)n1)c1ccc(Br)cc1,fluorescence,48 h,25.9 µM
CC(C)[C@@H]1NC(=O)[C@@H](CCCNC(=N)N)NC(=O)[C@H]([C@@H](C)O)NC(=O)[C@@H](CCCN)NC(=O)[C@H](Cc2ccccc2)NC(=O)[C@@H](Cc2ccc(O)cc2)NC1=O,ATP luminescence,,> 100 µM
CC(=NNC(=O)c1cc(-c2ccccc2)n(-c2ccc(S(N)(=O)=O)cc2)n1)c1ccc(C)cc1,fluorescence,48 h,11.1 µM
O=C(NO)Nc1nc2ccc(Br)cc2c(=O)n1-c1ccccc1,MTT,48 h,28 µM
CC(C)CNC(=S)N/N=C/c1ccc(N2CCC(O)CC2)cc1,MTT,24 h,1.5 µM
O=C(Nc1ccc(F)cc1)Nc1nc2cc(-c3ccc4ncn(CCN5CCOCC5)c(=O)c4c3)ccc2s1,MTT,72 h,2.51 µM
C(=N\Nc1cc(N/N=C/c2ccc3ccccc3n2)nc(-c2ccccc2)n1)/c1ccc2ccccc2n1,MTT,48 h,7.32 µM
NNc1nc2ccc(Br)cc2c(=O)n1-c1ccccc1,MTT,48 h,53.5 µM
COc1ccc(CNc2ccc(C(=O)O)cc2)cc1,resazurin,72 h,> 100 µM
CNCc1cc(OC)cc2c1CN(c1cccc(-c3nncn3C(C)CC(F)(F)F)n1)C2=O (stereo not drawn),CCK-8,,> 10 µM
O=C(O)c1ccc(NCc2cccc(O)c2)cc1,resazurin,72 h,> 100 µM
Cc1ccc(NC(=O)Nc2nc3cc(-c4ccc5ncn(Cc6ccccc6)c(=O)c5c4)ccc3s2)cc1,MTT,72 h,7.61 µM
CC#CCn1cnc2ccc(-c3ccc(NC(=O)CCCC)nc3)cc2c1=O,CCK-8,72 h,> 10 µM
O=C(O)c1ccc(NCc2ccc(Cl)cc2)cc1,resazurin,72 h,> 100 µM
CCCC(=O)Nc1ccc(-c2ccc3ncn(CCC)c(=O)c3c2)cn1,CCK-8,72 h,0.46 µM
OC1CCN(c2ccc(/C=N/NC(=S)NC3CCCCC3)cc2)CC1,MTT,24 h,3.83 µM
COc1cc(CNc2ccc(C(=O)O)cc2)cc(OC)c1O,resazurin,72 h,> 100 µM
O=C(Nc1ccc(Br)cc1)Nc1nc2cc(-c3ccc4ncn(Cc5ccccc5)c(=O)c4c3)ccc2s1,MTT,72 h,> 20 µM
